From ChEMBL document CHEMBL4033718, “A novel serine racemase inhibitor suppresses neuronal over-activation in vivo” (Bioorg Med Chem, 2017)

Biological target: T1, Serine racemase (Mus musculus) (UniProt Q9QZX7)
T1 sequence (whole entry): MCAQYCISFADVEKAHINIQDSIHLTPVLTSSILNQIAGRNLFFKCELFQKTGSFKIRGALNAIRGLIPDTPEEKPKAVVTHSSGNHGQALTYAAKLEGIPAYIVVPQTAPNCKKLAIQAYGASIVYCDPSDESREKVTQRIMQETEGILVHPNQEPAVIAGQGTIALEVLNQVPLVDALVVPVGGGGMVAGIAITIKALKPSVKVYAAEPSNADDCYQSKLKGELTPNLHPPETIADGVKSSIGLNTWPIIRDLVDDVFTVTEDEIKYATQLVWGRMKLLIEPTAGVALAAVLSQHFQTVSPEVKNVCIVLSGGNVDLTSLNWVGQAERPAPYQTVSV
Experiment: Inhibition of mouse serine racemase assessed as remaining enzyme activity by measuring D-serine production using L-serine as substrate at 1 mM incubated for > 8 hrs
Summary of the method: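 Recombinant mouse Srr, 1.25 µg, in 100 mM HEPES pH 8.0 with PLP, 1 mM MgCl2, 5 mM DTT, 1 mM ATP, 20 mM L-Ser and 1 mM inhibitor. Product derivatized with 0.05% DNP in 2 M HCl for 5 min at 30 °C, then EtOH and 10 M NaOH added. A515 read after 10 min at room temperature.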

Row | Activity | SMILES
1 | 36% | Cc1ccc(CNC(=O)NCCNS(=O)(=O)c2cccc(Cl)c2)cc1
2 | 35% | O=C(COc1ccc(Cl)cc1)NCC(=O)Nc1ccc(F)c(F)c1F
3 | 32% | Cc1ccc(/C=C/S(=O)(=O)NCC(=O)OCc2ccc(Cl)c(Cl)c2)cc1

Test system: Mus musculus
Experiment: In-vivo inhibition of SRR in Arc-LucTg HL mouse brain assessed as reduction in kainate-induced NMDA-type glutamate receptor activation by measuring decrease in bioluminescence signal at 15 mg/kg, po incubated for 3 hrs followed by kainate treatment measured after 2 hrs relative to control
Assay type: functional
Summary of the method: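 Arc-Luc Tg hairless mice, baseline-imaged, then dosed 15 mg/kg p.o. in PEG-400 (vehicle controls) under 1.5% isoflurane. Basal imaging 3 h later, then kainate 20 mg/kg i.p. in saline. Luciferin EF 150 mg/kg i.p. Images at 2, 4 and 6 h: 60 s, 4×4 binning, ear-to-eye ROI, strongest of about 5 reads. Fold change vs 0 h; two-tailed t test.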

Row | SMILES | fold change (FC)
4 | O=C(/C=C/c1cc(Br)cc(Br)c1)NC(=S)NNC(=O)Cc1ccccc1 | 1.4

Biological target: not listed separately
Experiment: Inhibition of human serine racemase C2D2 mutant assessed as remaining enzyme activity by measuring D-serine production using L-serine as substrate incubated for > 8 hrs
Summary of the method: (§1)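 Recombinant human SRR C2D2 mutant, 8 µg, in 100 mM HEPES pH 8.0 with PLP, 1 mM MgCl2, 5 mM DTT, 1 mM ATP and 20 mM L-Ser. Product derivatized with 0.05% DNP in 2 M HCl for 5 min at 30 °C, then EtOH and 10 M NaOH added. Absorbance at 515 nm read after 10 min at room temperature.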

Row | IC50 | SMILES
5 | 770 µM | O=C(O)CC(=O)O [MALONIC ACID]
6 | 280 µM | Cc1ccc(S(=O)(=O)Nc2ccccc2NC(=O)Nc2ccc(Cl)c(Cl)c2)cc1
7 | 140 µM | O=C(/C=C/c1cc(Br)cc(Br)c1)NC(=S)NNC(=O)Cc1ccccc1
8 | 270 µM | Cc1ccc(/C=C/S(=O)(=O)NCC(=O)Nc2ccc(OCc3ccccc3)cc2)cc1

Species: Homo sapiens
Experiment: Inhibition of human serine racemase C2D2 mutant assessed as remaining enzyme activity by measuring D-serine production using L-serine as substrate at 1 mM incubated for > 8 hrs
Summary of the method: as §1

Row | Activity | SMILES
9 | 63% | O=C(O)CC(=O)O [MALONIC ACID]
10 | 49% | O=C(Cc1ccc(F)cc1)NNC(=S)NC(=O)Cc1ccc(F)cc1
11 | 24% | Cc1ccc(/C=C/C(=O)NC(=S)NNC(=O)Cc2cccs2)cc1
12 | 27% | COc1cccc(OC)c1/C=C/C(=O)NC(=S)NNC(=O)Cc1cccs1
13 | 39% | O=C(/C=C/c1c(F)cc(F)cc1F)NC(=S)NNC(=O)Cc1cccs1
14 | 44% | O=C(/C=C/c1ccc(C(F)(F)F)cc1)NC(=S)NNC(=O)Cc1cccs1
15 | 44% | O=C(/C=C/c1cc(Br)cc(Br)c1)NC(=S)NNC(=O)CCc1ccccc1
16 | 23% | O=C(/C=C/c1ccc(Cl)cc1)NC(=S)NNC(=O)Cc1cccs1
17 | 77% | Cc1ccc(S(=O)(=O)Nc2ccccc2NC(=O)Nc2ccc(Cl)c(Cl)c2)cc1
18 | 32% | COc1cccc(OC)c1/C=C/C(=O)NC(=S)NNC(=O)Cc1ccccc1
19 | 46% | O=C(/C=C/c1ccc(F)cc1)NC(=S)NNC(=O)c1cccs1
20 | 28% | CC(C)c1ccc(/C=C/C(=O)NC(=S)NNC(=O)Cc2cccs2)cc1
21 | 38% | O=C(/C=C/c1c(F)cc(F)cc1F)NC(=S)NNC(=O)Cc1ccccc1
22 | 20% | O=C(/C=C/c1cc(Br)cc(Br)c1)NC(=S)NNC(=O)Cc1ccccc1
23 | 61% | O=C(Cc1c(F)cccc1F)NNC(=S)NC(=O)Cc1ccccc1
24 | 55% | O=C(Cc1cc(F)cc(F)c1)NNC(=S)NC(=O)Cc1ccccc1
25 | 62% | O=C(Cc1ccc(F)cc1)NNC(=S)NC(=O)Cc1ccccc1
26 | 61% | O=C(Cc1cccs1)NNC(=S)NC(=O)Cc1ccccc1
27 | 54% | O=C(/C=C/c1cc(Br)cc(Br)c1)NC(=S)NNC(=O)Cc1ccc(F)cc1
28 | 45% | O=C(/C=C/c1ccc(F)cc1)NC(=S)NNC(=O)Cc1ccccc1
29 | 31% | COc1cccc(OC)c1/C=C/C(=O)NC(=S)NNC(=O)c1cccs1
30 | 22% | O=C(/C=C/c1ccc(F)cc1)NC(=S)NNC(=O)Cc1cccs1
31 | 53% | Cc1cccc(CC(=O)NNC(=S)NC(=O)Cc2ccccc2)c1
32 | 41% | Cc1ccc(/C=C/S(=O)(=O)NCC(=O)Nc2ccc(OCc3ccccc3)cc2)cc1
